Assay results from ChEMBL document CHEMBL1124360, “Dihydropyrimidines: novel calcium antagonists with potent and long-lasting vasodilative and antihypertensive activity” (J Med Chem, 1989).

What was measured:
Canis familiaris [1] = assay: Effective dose that lowers vascular resistance by, 30% in dogs when administered intravenously; type: functional; conditions: Canis lupus familiaris, iv
Summary of the method: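 Mongrel dogs (7-15 kg, either sex) are anesthetized with thiopental 30 mg/kg iv or ip, then urethane 400 mg/kg plus α-chloralose 60 mg/kg iv, and ventilated. Left vertebral flow is measured by electromagnetic probe and femoral arterial pressure is recorded. Resistance is pressure divided by flow. Compounds in ethanol are given iv at 0.05 mL/kg in cumulative rising doses; the dose cutting resistance 30% is taken (N = 3).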

Canis familiaris [2] = organism: Canis familiaris; assay: Effective dose against atrioventricular conduction in dogs at which they prolong atrioventricular conduction time by 30%; type: functional; conditions: Canis lupus familiaris
Summary of the method: (§1)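 Anesthetized open-chest dogs; atrium paced with square-wave pulses of 1.5-2.5 V, 2 ms, at 2.5 Hz. AV conduction time is the interval between atrial and ventricular electrograms. Compounds are dissolved in 100% DMSO and injected iv into the femoral vein at 0.05 mL/kg. Reported as the dose prolonging AVCT by 30% (mean ± SE, N = 4-5) or the dose inducing AV block.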

Canis familiaris [3] = assay: (§2) Time to peak response on lowering of vascular resistance, in dogs when administered intravenously; type: organism-based, Canis lupus familiaris; conditions: dog, in vivo, iv
Canis familiaris [4] = organism: Canis familiaris; assay: Dose at which compound induce atrioventricular block in dogs; AV means atrioventricular; range is 1000-3000; type: functional, Canis lupus familiaris; summary of the method: as §1
Canis familiaris [5] = assay: as §2; type: ADME, organism-based, Canis lupus familiaris; conditions: dog, in vivo, iv
[6] = target: T1, Voltage-gated L-type calcium channel (Rattus norvegicus, UniProt P22002+Q02485+P27732); assay: Inhibition of [3H]- Nitrendipine binding to L-type calcium channels of rat cerebral cortex; type: tissue-based
Summary of the method: (§3)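 Rat cerebral cortex is homogenized in ice-cold 50 mM Tris-HCl pH 7.7 and washed by repeated 40000g spins. Homogenate is incubated with 0.2 nM [³H]nitrendipine and drug for 1 h at 25 °C, then vacuum-filtered on glass-fiber filters and counted by liquid scintillation. Nonspecific binding is defined with 1 μM unlabeled nitrendipine.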

[7] = target: T1, Voltage-gated L-type calcium channel; assay: Inhibition of [3H]nitrendipine binding to L-type calcium channels of rat cerebral cortex; type: tissue-based; summary of the method: as §3
Canis familiaris [8] = organism: Canis familiaris; assay: Dose at which compound induce atrioventricular block in dogs; range is 100-3000; type: functional, Canis lupus familiaris; summary of the method: as §1
Canis familiaris [9] = organism: Canis familiaris; assay: Dose at which compound induce atrioventricular block in dogs; range is 100-300; type: functional, Canis lupus familiaris; summary of the method: as §1

| Structure (SMILES) | ED30 (Canis familiaris [1]) [µg/kg] | other results |
| --- | --- | --- |
| CCOC(=O)C1=C(C)N=C(C)N(C(=O)OCC)C1c1ccccc1Br (configuration not stated) | 5 | – |
| CC1=C(C(=O)OC(C)C)C(c2ccccc2[N+](=O)[O-])N(C(=O)OCCN(Cc2ccccc2)Cc2ccc3ccccc3c2)C=N1 (configuration not stated) | > 100 | – |
| CC1=C(C(=O)OC(C)C)C(c2ccccc2[N+](=O)[O-])N(C(=O)OCCN(Cc2ccccc2)Cc2ccc3ccccc3c2)C(C(C)C)=N1 (configuration not stated) | > 100 | – |
| CC1=C(C(=O)OC(C)C)C(c2ccccc2[N+](=O)[O-])N(C(=O)OCCN(Cc2ccccc2)Cc2ccc3ccccc3c2)C(N(C)C)=N1 (configuration not stated) | > 100 | – |
| CCOC(=O)C1=C(C)NC(=O)N(C(=O)OCCN(C)Cc2ccccc2)C1c1cccc(Cl)c1 (configuration not stated) | 43 | – |
| CC1=NC(C)=C(C(=O)OCC2CC2)C(c2ccccc2[N+](=O)[O-])N1C(=O)OCCN(CCCc1ccccc1)Cc1ccccc1 (configuration not stated) | 4.3 | ED30 (Canis familiaris [2]): 843 µg/kg; Tp (Canis familiaris [3]): 4.8 min; AV block (Canis familiaris [4]): 1000 µg/kg |
| CC1=NC(C)=C(C(=O)OCC2CC2)C(c2ccccc2[N+](=O)[O-])N1C(=O)OCCN(C/C=C/c1ccccc1)Cc1ccccc1 (configuration not stated) | 3.9 | Tp (Canis familiaris [3]): 5.6 min |
| CCOC(=O)C1=C(C)N=C(C)N(C(=O)OCCN(C)Cc2ccccc2)C1c1ccccc1[N+](=O)[O-] (configuration not stated) | 0.75 | – |
| CC1=NC(C)=C(C(=O)OC(C)C)C(c2ccccc2[N+](=O)[O-])N1C(=O)OCCN(Cc1ccccc1)Cc1ccc2ccccc2c1 (configuration not stated) | 1.8 | Tp (Canis familiaris [5]): 7.9 min; ED30 (Canis familiaris [2]): 762 µg/kg; IC50 [6]: 7.08 nM; AV block (Canis familiaris [4]): 1000 µg/kg |
| CO/C(O)=C1/C(C)=NC(C)=C(C(=O)OCCN2CCN(C(c3ccccc3)c3ccccc3)CC2)C1c1cccc([N+](=O)[O-])c1 (configuration not stated) | – | IC50 [6]: 8.68 nM |
| CC1=NC(C)=C(C(=O)OC(C)C)C(c2ccccc2[N+](=O)[O-])N1C(=O)OCCN(CCc1ccccc1)Cc1ccccc1 (configuration not stated) | 1.2 | Tp (Canis familiaris [3]): 2.7 min |
| CCCCCCCOC(=O)C1=C(C)N=C(C)N(C(=O)OCC)C1c1ccccc1[N+](=O)[O-] (configuration not stated) | 23 | – |
| CC1=NC(C)=C(C(=O)OC(C)C)C(c2ccccc2[N+](=O)[O-])N1C(=O)OCCN(Cc1ccccc1)Cc1ccccc1 (configuration not stated) | 2.8 | Tp (Canis familiaris [3]): 2.6 min |
| CCC1N=C(C)/C(=C(/O)OC(C)C)C(c2ccccc2[N+](=O)[O-])N1C(=O)OCN(Cc1ccccc1)Cc1ccc(Cl)c(Cl)c1 (configuration not stated) | 19.5 | Tp (Canis familiaris [3]): 5.5 min |
| CSC1=NC(C)=C(C(=O)OC(C)C)C(c2ccccc2[N+](=O)[O-])N1C(=O)OCCN(Cc1ccccc1)Cc1ccc2ccccc2c1 (configuration not stated) | > 100 | – |
| CCOC(=O)C1=C(Cl)N=C(C)N(C(=O)OCCN(Cc2ccccc2)Cc2ccc3ccccc3c2)C1c1ccccc1[N+](=O)[O-] (configuration not stated) | 10 | Tp (Canis familiaris [3]): 5.2 min |
| CCOC(=O)C1=C(COCCN(Cc2ccccc2)Cc2ccc(Cl)c(Cl)c2)N=C(C)N(C(=O)OC)C1c1ccccc1[N+](=O)[O-].Cl (configuration not stated) | > 100 | – |
| CCCCCCCOC(=O)N1C(=O)NC(C)=C(C(=O)OCC2CC2)C1c1ccccc1[N+](=O)[O-] (configuration not stated) | 2.3 | Tp (Canis familiaris [3]): 1.9 min |
| CC1=NC(C)=C(C(=O)OCC2CC2)C(c2ccccc2[N+](=O)[O-])N1C(=O)OCCN(C)Cc1ccccc1 (configuration not stated) | 0.5 | – |
| CCCCCCCOC(=O)C1=C(C)N=C(C)N(C(=O)OCCCCCCC)C1c1ccccc1[N+](=O)[O-] (configuration not stated) | 180 | – |
| CCC1N=C(C)/C(=C(/O)OC(C)C)C(c2ccccc2[N+](=O)[O-])N1C(=O)OCN(Cc1ccccc1)Cc1ccc2ccccc2c1 (configuration not stated) | 13.5 | Tp (Canis familiaris [3]): 7.2 min |
| CCCCCCCOC(=O)C1=C(C)N=C(C)N(C(=O)OCCN(Cc2ccccc2)Cc2ccccc2)C1c1ccccc1[N+](=O)[O-] (configuration not stated) | > 30 | – |

| Structure (SMILES) | ED30 (Canis familiaris [1]) [µg/kg] | other results |
| --- | --- | --- |
| CCOC(=O)N1C(CC)=NC(C)=C(C(=O)OC(C)C)C1c1ccccc1[N+](=O)[O-] (configuration not stated) | 8 | – |
| CC1=C(C(=O)OC(C)C)C(c2ccccc2[N+](=O)[O-])N(C(=O)OCCN(Cc2ccccc2)Cc2ccccc2)C(C(F)(F)F)=N1 (configuration not stated) | 6.8 | – |
| CCOC(=O)C1=C(C)N=C(C)N(C(=O)OCC)C1c1ccccc1[N+](=O)[O-] (configuration not stated) | 3 | – |
| CC1=NC(C)=C(C(=O)OC(C)C)C(c2ccccc2[N+](=O)[O-])N1C(=O)OCCN(Cc1ccccc1)c1ccccc1 (configuration not stated) | 0.74 | Tp (Canis familiaris [3]): 1.9 min |
| CC1=NC(C)=C(C(=O)OC(C)C)C(c2ccccc2[N+](=O)[O-])N1C(=O)OCCN(Cc1ccccc1)Cc1ccc(Cl)c(Cl)c1 (configuration not stated) | 2.1 | Tp (Canis familiaris [5]): 10.8 min; ED30 (Canis familiaris [2]): 596 µg/kg; IC50 [6]: 2.05 nM; AV block (Canis familiaris [4]): 1000 µg/kg |
| CCCCOC(=O)C1=C(C)N=C(C)N(C(=O)OCCN(Cc2ccccc2)Cc2ccccc2)C1c1ccccc1[N+](=O)[O-] (configuration not stated) | 6.8 | Tp (Canis familiaris [3]): 4.7 min |
| CCC1=NC(C)=C(C(=O)OC(C)C)C(c2ccccc2[N+](=O)[O-])N1C(=O)OCCN(Cc1ccccc1)Cc1ccc2ccccc2c1 (configuration not stated) | 27 | – |
| CCOC(=O)C1=C(C)NC(=O)N(C(=O)OCC(c2ccccc2)c2ccccc2)C1c1cccc([N+](=O)[O-])c1 (configuration not stated) | 10.6 | – |
| CCOC(=O)N1C(C(F)(F)F)=NC(C)=C(C(=O)OC(C)C)C1c1ccccc1[N+](=O)[O-] (configuration not stated) | 8.3 | – |
| CCCCCCCOC(=O)N1C(=O)NC(C)=C(C(=O)OCC2CC2)C1c1cccc([N+](=O)[O-])c1 (configuration not stated) | 3 | – |
| CCOC(=O)C1=C(C)N=C(C)N(C(=O)OCC)C1c1ccccc1Cl (configuration not stated) | 5 | – |
| CCOC(=O)C1=C(C)N=C(C)N(C(=O)OCC)C1c1cccc([N+](=O)[O-])c1 (configuration not stated) | 10 | – |
| CCCCCCCOC(=O)N1C(C)=NC(C)=C(C(=O)OCC)C1c1ccccc1[N+](=O)[O-] (configuration not stated) | 3.2 | – |
| CCCCCCCOC(=O)N1C(C)=NC(C)=C(C(=O)OCC2CC2)C1c1ccccc1[N+](=O)[O-] (configuration not stated) | 5.6 | – |
| CCOC(=O)N1C(C)=NC(C)=C(C(=O)OCCN(C)Cc2ccccc2)C1c1ccccc1[N+](=O)[O-] (configuration not stated) | 13 | – |
| CC1=C(C(=O)OCC2CC2)C(c2cccc([N+](=O)[O-])c2)N(C(=O)OCCN(C)Cc2ccccc2)C(=O)N1 (configuration not stated) | 13 | – |
| CC1=C(C(=O)OC(C)C)C(c2ccccc2[N+](=O)[O-])N(C(=O)OCCN(Cc2ccccc2)Cc2ccc3ccccc3c2)C(=O)N1 (configuration not stated) | 10 | Tp (Canis familiaris [3]): 7.8 min |
| COC(=O)C1=C(C)NC(C)=C(C(=O)OCCN(C)Cc2ccccc2)C1c1cccc([N+](=O)[O-])c1 (configuration not stated) [NICARDIPINE] | 3 | IC50 [7]: 2.66 nM; Tp (Canis familiaris [5]): 1.2 min; ED30 (Canis familiaris [2]): 175 µg/kg; AV block (Canis familiaris [8]): 100 µg/kg |
| COC(=O)C1=C(C)NC(C)=C(C(=O)OC)C1c1ccccc1[N+](=O)[O-] [NIFEDIPINE] | 0.5 | Tp (Canis familiaris [5]): 0.7 min |
| COC(=O)C1=C(C#N)NC(C)=C(C(=O)OC(C)C)C1c1cccc([N+](=O)[O-])c1 (configuration not stated) [NILVADIPINE] | – | IC50 [7]: 1.04 nM; ED30 (Canis familiaris [2]): 34 µg/kg; AV block (Canis familiaris [9]): 100 µg/kg |
| CCOC(=O)C1=C(C)NC(C)=C(C(=O)OC)C1c1cccc([N+](=O)[O-])c1 (configuration not stated) [NITRENDIPINE] | 1.2 | Tp (Canis familiaris [3]): 1 min |
